According to ChEMBL document CHEMBL3407469, “Development of benzimidazole derivatives to inhibit HIV-1 replication through protecting APOBEC3G protein” (Eur J Med Chem, 2015):

Key:
[1] = Cytotoxicity against human H9 cells by MTS assay; assay type: cell-based
[2] = tested on: 293T; assay: Inhibition of full-length X4 tropic HIV-1 clone pNL4-3 Vif/human APOBEC3G complex transfected in human 293T cells measured at 50 uM after 48 hrs by GFP-based fluorescence assay relative to control; assay type: cell-based
Method in brief: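 This was the primary screen in 293T cells co-transfected with HA-Vif and A3G-GFP plasmids (Lipofectamine 2000) and given a single compound concentration. DMSO-only wells and A3G-GFP-only transfected wells served as controls. GFP was read after 48 h. A3G-GFP MFI fold change was scored as −, none or <1; +, 1–2; ++, 2–3; +++, >3.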

[3] = tested on: Human immunodeficiency virus 1; assay: Antiviral activity against X4 tropic HIV-1 clone pNL4-3 infected in H9 cells assessed as reduction in p24 antigen after 4 days by ELISA; assay type: functional, organism-based; conditions: Human immunodeficiency virus 1, pNL4-3, H9, 96 h

Structure (SMILES) | IC50 [3] [µM] | CC50 [1] [µM] | fold change (FC) [2]
CCN(CC)c1ccc(/C=C(\C#N)c2nc3cc(C(=O)O)ccc3[nH]2)cc1 | > 50 | > 50 | 2
CCN(CC)c1ccc(/C=C(\C#N)c2nc3ccccc3n2CC)cc1 | > 50 | > 50 | < 1
CC(=O)Nc1ccc(/C=C(\C#N)c2nc3ccccc3[nH]2)cc1 | > 50 | > 50 | < 1
N#C/C(=C\c1ccc(N2CCOCC2)cc1)c1nc2ccccc2[nH]1 | > 50 | > 50 | > 3
N#C/C(=C\c1ccc(N2CCCC2)cc1)c1nc2ccccc2[nH]1 | > 50 | > 50 | < 1
CCN(CC)c1ccc(/C=C(\C#N)c2nc3cc(Cl)c(Cl)cc3[nH]2)cc1 | 1.25 | > 50 | > 3
Cc1ccc(/C=C(\C#N)c2nc3ccccc3[nH]2)cc1 | > 50 | > 50 | < 1
CCN(CC)c1ccc(/C=C(\C#N)c2nc3cc(C(C)(C)C)ccc3[nH]2)cc1 | 1.04 | > 50 | > 3
CCN(CC)c1ccc(/C=C(\C#N)c2nc3ccccc3n2C)cc1 | > 50 | > 50 | < 1
N#C/C(=C\c1ccc(C(=O)O)cc1)c1nc2ccccc2[nH]1 | > 50 | > 50 | < 1
COc1cc(/C=C(\C#N)c2nc3ccccc3[nH]2)cc(OC)c1OC | > 50 | > 50 | 1
CCN(CC)c1ccc(/C=C(\C#N)c2nc3ccccc3n2C2CC2)cc1 | > 50 | > 50 | < 1
CCN(CC)c1ccc(/C=C(\C#N)c2nc3cc(Br)ccc3[nH]2)cc1 | > 50 | > 50 | 2
CCCN(CCC)c1ccc(/C=C(\C#N)c2nc3ccccc3[nH]2)cc1 | 1.09 | > 50 | 2
CCN(CC)c1ccc(/C=C(\C#N)c2nc3cc(C(F)(F)F)ccc3[nH]2)cc1 | 1.13 | > 50 | 2
CCN(CC)c1ccc(/C=C(\C#N)c2nc3ccccc3o2)cc1 | 2.38 | > 50 | 2
CCN(CC)c1ccc(/C=C(\C#N)c2nc3cc(N(C)C)ccc3[nH]2)cc1 | 2.68 | > 50 | 1

The next lines start with results.

IC50 [3] [µM] | Structure (SMILES) | CC50 [1] [µM] | fold change (FC) [2]
> 50 | CS(=O)(=O)c1ccc(/C=C(\C#N)c2nc3ccccc3[nH]2)cc1 | > 50 | < 1
> 50 | CCN(CC)c1ccc(CC(C#N)c2nc3ccccc3[nH]2)cc1 (centres undefined) | > 50 | < 1
> 50 | N#C/C(=C\c1ccc(-c2ccccc2)cc1)c1nc2ccccc2[nH]1 | > 50 | < 1
> 50 | CN1CCN(c2ccc(/C=C(\C#N)c3nc4ccccc4[nH]3)cc2)CC1 | > 50 | < 1
0.29 | COc1cc(/C=C(\C#N)c2nc3ccccc3[nH]2)ccc1N(C)C | > 50 | 1
> 50 | COc1ccc(/C=C(\C#N)c2nc3ccccc3[nH]2)cc1OC | > 50 | 1
0.24 | CCN(CC)c1ccc2cc(-c3nc4ccccc4[nH]3)c(=O)oc2c1 | > 50 | > 3
> 50 | N#C/C(=C\c1ccc(-n2ccnc2)cc1)c1nc2ccccc2[nH]1 | > 50 | < 1
1.64 | CCN(CC)c1ccc(/C=C(\C#N)c2nc3cc(C)c(C)cc3[nH]2)cc1 | > 50 | > 3
3.3 | CC(C)N(c1ccc(/C=C(\C#N)c2nc3ccccc3[nH]2)cc1)C(C)C | > 50 | 2
0.72 | N#C/C(=C\c1ccc2[nH]ccc2c1)c1nc2ccccc2[nH]1 | > 50 | > 3
